Hits are enriched below; roughly 3.4% of the tested compounds scored in any of these assays.
GPR7 antag: antagonists of human GPR7 (neuropeptides B/W receptor 1); P48145; GPR7-expressing cells, fluorescence antagonist assay; inhibition, % at 4.4 µM; actives 1.1% (n = 290,000); AID 1861; in the data active = inhibition above about 16%, passing the limit was not always enough;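 note: cells stimulated with the agonist NPW; 0% = agonist with vehicle and 100% = vehicle without agonist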
Target sequence (P48145 whole entry, looked up): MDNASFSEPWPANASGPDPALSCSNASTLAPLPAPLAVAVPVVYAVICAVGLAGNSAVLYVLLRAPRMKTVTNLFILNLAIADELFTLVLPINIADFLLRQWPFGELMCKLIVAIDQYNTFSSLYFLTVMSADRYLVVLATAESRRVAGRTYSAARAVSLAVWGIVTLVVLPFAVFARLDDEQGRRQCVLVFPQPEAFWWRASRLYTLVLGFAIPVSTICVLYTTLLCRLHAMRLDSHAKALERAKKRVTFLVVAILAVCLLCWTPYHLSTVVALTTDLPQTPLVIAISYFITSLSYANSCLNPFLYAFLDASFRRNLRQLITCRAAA
TAAR1 agonist: human TAAR1 agonism. Q96RJ0. CHO RD-HGA16 TAAR1, Fluo-8 calcium fluorescence; vehicle wells 0%, saturating PEA agonist 100%. activation, % at 3 µM. actives 0.99% (n = 360,000);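 active = activation above the mean activation of all test compounds in the run plus 3 SD, cut at about 38% in these data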
Target sequence (Q96RJ0 whole entry, looked up): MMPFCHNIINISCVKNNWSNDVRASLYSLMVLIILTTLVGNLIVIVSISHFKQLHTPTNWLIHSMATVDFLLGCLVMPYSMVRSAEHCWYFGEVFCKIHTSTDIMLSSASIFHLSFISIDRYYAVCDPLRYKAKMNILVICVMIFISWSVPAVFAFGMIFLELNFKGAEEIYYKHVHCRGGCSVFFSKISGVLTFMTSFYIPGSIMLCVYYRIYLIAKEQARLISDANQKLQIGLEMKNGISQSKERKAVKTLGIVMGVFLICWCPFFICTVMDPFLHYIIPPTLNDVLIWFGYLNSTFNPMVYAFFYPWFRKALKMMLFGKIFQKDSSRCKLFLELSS
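Signal – calcium-sensitive Fluo-8 signal, excitation 470-495, emission 515-575 nm · System – RD-HGA16 (CHO) cells co-expressing Gα16 and hTAAR1 · Incubation – 17-24 h seeding, 75 min 37 °C dye, 30 min RT · Compound dosing – 3 µM single concentration · Repeats – no replicates (n 1)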
TRPML3 agonist: agonists of human TRPML3 channel. Q8TDD5. HEK293 TRPML3-YFP, Fluo-8 calcium fluorescence; 100% = the carbachol control signal. activation, % at 3 µM. actives 0.29% (n = 220,000). AID 1448;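 active = activation above its plate's cutoff, the mean activation of the plate's test wells plus 3 SD, cut at about 12% in these data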;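 note: 0% = DMSO only wells and 100% = carbachol wells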
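Material: TRPML3-YFP stable HEK293 cells | Dosing: One concentration, 3 µM nominal, 0.3% DMSO | Timing: 125 s total fluorescence read per well | Technique: Fluo-8 calcium dye fluorescence, ex 470-495, em 515-575 nm | Measure: Percent activation from peak-to-basal fluorescence ratio, scaled between DMSO and carbachol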
LANA-H2A inh: blocks KSHV LANA binding to histone H2A/H2B. Q9QR71. cell-free LANA-H2A/H2B peptide, fluorescence polarization. inhibition, % (concentration not given with the values). actives 0.6% (n = 320,000); in the data active = inhibition mostly above about 10%, no sharp cut-off; inactive = mostly below about 6.7%
TRPN1 ag: zebrafish TRPN1 (NompC) channel agonism. HEK293 zebrafish TRPN1-YFP, Fluo-8 calcium fluorescence; 100% = response to 87 µM carbachol. activation, % at 3 µM. actives 0.18% (n = 220,000). AID 1424;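 active = activation above its plate's cutoff, the mean activation of test wells on that plate plus 3 SD, cut at about 19% in these data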;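 note: 0% = DMSO alone and 100% = 87 µM carbachol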
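Assay system: Zebrafish TRPN1-YFP in HEK293 cells | Incubation: Dye loading 1 h at 37 °C, then 30 min room temperature | Measured by: Kinetic Fluo-8 fluorescence, ex 470-495, em 515-575 nm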
TAAR1 antag: antagonists of human TAAR1 | inhibition, % at 3 µM | actives 1.5% (n = 360,000) | CHO RD-HGA16 TAAR1, Fluo-8 calcium fluorescence, antagonist | Q96RJ0 | AID 624466;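 active = inhibition above a per-plate cutoff, the mean inhibition of test compounds on that plate plus 3 SD, cut at about 49% in these data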;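 note: 0% = DMSO plus EC80 beta-PEA response and 100% = DMSO alone without agonist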
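Assay system: RD-HGA16 CHO cells with stable hTAAR1 and Gα16 / Reagent: EC80 β-phenethylamine stimulus / Doses: 3 µM, single point / Timing: dye loading 75 min at 37 °C, then 30 min room temperature / Measured by: Fluo-8 intracellular calcium dye fluorescence, real-time kinetic reads / Controls: vehicle wells and EC80 agonist wells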
TRPN1 ag 2: activates zebrafish TRPN1, counter-screen for TRPML3 agonists. shares compounds with TRPML3 agonist. actives 10% (n = 310). HEK293 zebrafish TRPN1-YFP, Fluo-8 calcium fluorescence; scaled: carbachol wells 100%, DMSO wells 0%. activation, % at 3 µM;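 active = mean activation over replicates above a set limit taken from the earlier TRPN1 channel primary screen, cut at about 19% in these data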;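 note: 100% = carbachol and 0% = 0.3% DMSO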
TRPML3 ag conf: confirmation of human TRPML3 channel agonists | shares compounds with TRPML3 agonist | HEK293 TRPML3-YFP, Fluo-8 calcium fluorescence; 100% set by carbachol, 0% by DMSO | actives 80% (n = 310) | AID 1526 | activation, % at 3 µM;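 active = activation above a set limit derived from the earlier primary screen, cut at about 12% in these data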
An asterisk follows results filed as active; . = not tested or not shown; + = active, no number.

SMILES	GPR7 antag	TAAR1 agonist	TRPML3 agonist	LANA-H2A inh	TRPN1 ag	TAAR1 antag	TRPN1 ag 2	TRPML3 ag conf
COc1ccc(S(=O)(=O)N2CCc3ccccc32)cc1C(=O)OCc1c(C)noc1C	-4.5	2.8	0.9	0.3	0.4	3.0	.	.
CCOc1ccccc1NC(=O)C1CCN(c2ccc(S(=O)(=O)N3CCCC3)cc2)CC1	3.3	4.2	20.3*	.	0.5	9.1	1.4	20.2*
COc1ccc2c(c1)C(C)=CC(C)(C)N2C(=O)CSc1nnc(-c2ccc(C)cc2)o1	-8.3	8.7	37.5*	0.1	-2.4	13.2	-1.4	47.9*
O=C(NCc1ccccc1)c1cc(C2CCCCN2C(=O)OCCF)on1 (stereo not given)	.	0.3	.	.	.	2.2	.	.
O=C(COC(=O)c1ccccc1O)Nc1cccnc1Cl	-2.4	1.2	0.1	-3.2	-1.6	-2.3	.	.
Cn1cccc1/C=N/NC(=O)c1cccs1	-11.1	1.9	.	0.4	.	-29.5	.	.
O=S(=O)(NC1=NCCCCC1)c1ccc(F)cc1	-13.2	2.5	1.1	-2.8	0.4	-13.4	.	.
CC(C)Oc1ccc(/C=N/NC(=O)C(CSCc2ccccc2)NC(=O)c2ccc([N+](=O)[O-])cc2)cc1 (stereo not given)	-9.3	.	52.9*	-3.1	0.8	.	5.8	78.2*
COc1ccc(-c2cc(NC=O)c3ncc(-c4cccc(OC)c4)n3c2)cc1	.	9.2	.	.	.	59.2*	.	.
Cc1noc(C)c1COC(=O)c1cccc(S(=O)(=O)N2CCCCCC2)c1	-1.3	7.8	13.0*	-3.2	10.8	14.7	6.4	17.8*
COc1cc(C)nc(N(C)S(=O)(=O)c2ccccc2Cl)n1	-11.5	6.0	28.0*	1.9	2.9	-5.1	4.5	66.6*
COc1cccc(Nc2ncnc3ccc(Br)cc23)c1	.	0.7	.	.	.	-39.9	.	.
Cc1ccc(S(=O)(=O)NC2CCCCC2)c2nsnc12	-7.3	6.8	11.5*	-2.7	-0.7	-12.2	0.5	12.1*
CC1(C)Cc2cccc(Oc3ccc(S(=O)(=O)N4CCCCC4)cn3)c2O1	1.6	4.0	19.6*	-2.2	-1.7	-19.2	-1.4	29.6*
S=C(SCc1nc(-c2ccc(Cl)cc2)no1)N1CCSCC1	.	-1.2	.	.	.	-15.3	.	.
O=c1cc(C(F)(F)F)[nH]c2ccc(OC(F)(F)F)cc12	-16.3	9.0	11.8*	4.5	16.8	-12.6	26.4*	9.0
CCCCC1O[C@@H](C)[C@@H]2CN3CCc4c([nH]c5ccccc45)[C@@H]3C[C@@H]2N1C (stereo not given in full)	.	1.5	.	.	.	-22.6	.	.
Cc1c(-c2ccccc2)nnn1-c1ccc(F)c(Cl)c1	.	0.8	.	.	.	-15.4	.	.
CCCC(=O)Oc1c(S(=O)(=O)c2ccc(C)cc2)c(C)nn1C(C)(C)C	-9.6	-2.0	25.7*	-5.9	-0.2	-29.9	5.7	84.5*
O=C(c1ccccc1)c1ccc(O)cc1O	-1.4	24.2	17.7*	44.6*	17.8	8.8	11.1	7.8
Cc1ccsc1/C=C(\CC(=O)O)c1nc2ccccc2o1	0.9	12.0	.	5.1	.	-19.9	.	.
CCOc1cc(/C=C2\SC(=S)N(C(C(=O)O)c3ccccc3)C2=O)ccc1O (stereo not given)	5.9	18.2	13.4*	-3.8	14.4	1.5	33.3*	15.2*
O=C(NC(CC1=CCCCC1)c1ccc2ccccc2c1)C(F)(F)F (stereo not given)	.	1.7	.	.	.	21.3	.	.
COC(=O)[C@@]12C[C@@H](CC(=O)NCCC(C)C)C(=O)N(Cc3cccc4ccccc34)C1=CCC(C)(C)C2	.	-1.5	.	.	.	-5.6	.	.
O=C(O)CCC(=O)c1ccc2c(c1)OCCO2	-4.5	-0.6	1.1	-0.8	0.0	4.1	.	.
SMILES	GPR7 antag	TAAR1 agonist	TRPML3 agonist	LANA-H2A inh	TRPN1 ag	TAAR1 antag	TRPN1 ag 2	TRPML3 ag conf
CN(CCOc1ccccc1)c1ccc(S(=O)(=O)N2CCCCC2)cn1	-4.4	23.6	26.3*	-6.2	0.1	6.1	-0.1	51.6*
Cc1ccc(NC(=O)c2cnc(N3CCN(c4ccccn4)CC3)c3ccccc23)c(Br)c1	25.6*	9.9	25.1*	-1.5	2.8	72.4*	3.9	47.6*
CCN(CC)c1ccc2cc(-c3nnc(-c4ccccc4)o3)c(=O)oc2c1	17.6	33.7	12.4*	1.9	18.6	39.9	247.6*	177.2*
CN(C(=O)CCc1cn(C)c2ccccc12)c1ccc(Oc2cccnc2)cc1	.	-2.3	.	.	.	24.2	.	.
O=C(N/N=C/c1ccc(O)cc1)c1ccc(NC(=O)c2ccccc2Br)cc1	-4.7	3.3	-0.6	1.8	-0.7	37.0	.	.
CCCCc1c(-c2ccccc2OC)ncn1C1CCCCC1	.	1.2	.	.	.	-25.8	.	.
CC1=CC(C)(C)N(C(=O)CN2C(=O)c3ccccc3C2=O)c2ccccc21	-17.9	0.0	67.2*	-9.0	-1.3	-2.4	1.8	92.3*
O=C(CSc1nncs1)Nc1nnc(-c2ccccc2)o1	12.7	-0.3	.	-2.0	.	-9.5	.	.
Cc1cc(C)c(C#N)c(OCC2CCCO2)n1 (stereo not given)	.	-1.0	.	.	.	-4.5	.	.
CC1CC(C)(C)N(C(=O)CN2C(=O)c3ccccc3C2=O)c2ccccc21 (stereo not given)	-9.5	10.9	209.6*	10.4	3.9	7.0	97.0*	205.1*
COc1ccccc1Cc1c(-c2ccc(C#N)cc2)nc2ccc(C)cn12	.	3.7	.	.	.	9.2	.	.
CCCC(=O)c1ccc2c(c1)OCCO2	-0.5	4.6	0.8	0.5	1.5	-1.0	.	.
C[C@H]1CN([C@@H](C)CO)C(=O)CCCn2cc(nn2)CO[C@@H]1CN(C)S(=O)(=O)c1cn(C)cn1	.	0.2	.	.	.	-8.6	.	.
COc1ccc(NC(=O)N(C)C[C@@H]2OCCCC[C@@H](C)Oc3ccc(NS(C)(=O)=O)cc3C(=O)N([C@H](C)CO)C[C@@H]2C)cc1	.	0.5	.	.	.	-15.8	.	.
COC(=O)c1ccc(Cl)cc1N(Cc1c(F)cccc1Cl)S(C)(=O)=O	-8.6	0.4	70.4*	4.1	4.0	15.2	11.1	84.0*
CCc1nc2c(OCc3ccc(OC(F)F)cc3)cccn2c1N(C)C(=O)c1ccc(OC)cc1	.	0.0	.	.	.	-12.4	.	.
COc1ccc(S(=O)(=O)N2CCCCCC2)cc1C(=O)OCc1c(C)noc1C	11.3	16.3	29.9*	1.4	2.5	2.5	1.8	13.7*
